The source made the active and inactive calls. The rule behind the calls is not given here.
How the values were obtained:
MCF7 = assay: Growth inhibition of human MCF7 cells; type: functional
[1] = target: T1, Histone deacetylase (Homo sapiens) (UniProt Q13547+O15379+Q9UBN7+Q92769+Q9UQL6+Q8WUI4+Q9BY41+Q96DB2+P56524+Q9UKV0+Q969S8); conditions: SKBr3, 100 nM
[2] = target: T1, Histone deacetylase (Homo sapiens); conditions: MDA-MB-231, 100 nM
[3] = target: T1, Histone deacetylase (Homo sapiens); conditions: MCF7, 100 nM
[4] = Half life in mouse liver homogenates at 100 uM by UPLC/MS analysis; type: ADME, tissue-based
Summary of the method: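 Compound added to preincubated murine liver homogenate (tissue broken up in 10 mM Tris pH 7.4, 1:3 w:v) at 37 °C, final 100 μM. Samples taken at 0, 15, 30, 45, 60, 120 min, quenched in methanol, centrifuged 10,000g to remove protein. Supernatant analyzed by reversed-phase C18 UPLC with MeOH/water/0.05% TFA gradient; parent ions monitored by ESI MS selected ion recording.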

half-life at 100 µM [4]	Structure (SMILES)	GI (MCF7)	inhibition [1]	inhibition [2]	inhibition [3]
	CC(C)[C@H]1NC(=O)[C@]2(C)CSC(=N2)c2csc(n2)CNC(=O)C[C@@H](/C=C/CCS)OC1=O [LARGAZOLE THIOL]	277 nM	inactive	inactive	inactive
32 min	C[C@@]12CSC(=N1)c1csc(n1)CNC(=O)C[C@@H](/C=C/CCS)OC(=O)CNC2=O	2458 nM			
	CC(C)[C@H]1NC(=O)[C@]2(C)CSC(=N2)c2csc(n2)[C@@H](Cc2ccccc2)NC(=O)C[C@@H](/C=C/CCS)OC1=O	377 nM			
≤ 5 min	C[C@@]12CSC(=N1)c1csc(n1)CNC(=O)C[C@@H](/C=C/CCS)OC(=O)CCNC2=O	5900 nM			
≤ 5 min	CC(C)[C@H]1NC(=O)C(C)(C)NC(=O)c2csc(n2)CNC(=O)C[C@@H](/C=C/CCS)OC1=O	> 10000 nM			

Structure (SMILES)	half-life at 100 µM [4]	GI (MCF7)	inhibition [1]	inhibition [2]	inhibition [3]
CC(C)[C@@H]1NC(=O)[C@]2(C)CSC(=N2)c2csc(n2)CNC(=O)C[C@@H](/C=C/CCS)OC1=O [LARGAZOLE THIOL]	51 min				
CCCCCCCC(=O)SCC/C=C/[C@@H]1CC(=O)NCc2nc(cs2)C2=N[C@@](C)(CS2)C(=O)N[C@@H](C(C)C)C(=O)O1 [LARGAZOLE]	≤ 5 min	5 nM	Active	Active	Active

Source: ChEMBL document CHEMBL1795237, “Total synthesis of largazole and analogues: HDAC inhibition, antiproliferative activity and metabolic stability” (Bioorg Med Chem, 2011)
